# HSF1 inh – HSF1 inhibition; NIH3T3-HGL HSE-luciferase, MG132-induced, luminescence 8 h; stronger effect = lower value; activity change, negative = inhibition, % at 7.5 µM (by protocol); hit rate 0.77% among 300,000;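 active = more than half of replicate wells show activity change below -50%, luminescence cut by over half; inconclusive = some wells, but at most half, below -50%; inactive = no replicate well below -50%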;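 also: luciferase reports HSF-1 transcriptional activity via heat shock element; 0% = median of DMSO wells and -100% = zero luminescence signal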
# Lmaj promast – inhibitors of Leishmania major promastigote growth. inhibition, % at 10 µM. Leishmania major promastigotes, resazurin fluorescence viability. hit rate 9% among 200,000; in the data active = inhibition above about 50%;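 also: promastigotes grown with compound for 44 hours at 28 °C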
# Hsp70 act – transcriptional activators of Hsp70. HeLa Hsp70 promoter luciferase reporter, luminescence; scaled: vehicle 0, proteasome-inhibitor control 100%. activation, % at 10 µM. hit rate 0.04% among 200,000;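 active = activation above the mean across all tested compounds plus 3 SD, cutoff set per campaign, cut at about 5.5% in these data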;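 also: 100% = MG132 at 30 µM as the positive control and 0% = DMSO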
# HSF-1 act – increases HSF-1 driven luciferase reporter signal; NIH3T3-HGL HSF-1 luciferase reporter, MG132, 8 h; 100% = twice DMSO control signal; activation, % at 9 µM; hit rate 1.7% among 300,000; AID 504408;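 active = mean replicate activation of at least 50% with a set share of replicates each reaching 50%; inconclusive = only one of those two conditions met; inactive = mean below 50% and too few replicates reaching it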;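 also: 0% = median of the neutral control wells and 100% = twice that signal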
# T cruzi inh – T. cruzi replication inhibition; T. cruzi beta-gal in NIH3T3, luminescence, 90 h; inhibition, % (concentration not given with the values); hit rate 1.4% among 300,000;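 active = mean inhibition across valid replicates above about 55%, limit read from the data; inconclusive = mean below that limit but half or more replicates reach it; inactive = mean below it, under half of replicates reach it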;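 also: signal also drops with host cell toxicity which is not excluded here; 0% = plate median of DMSO wells and 100% = zero luminescence signal; higher percent means less beta-gal luminescence so fewer parasites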
#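 Assay system: NIH/3T3 fibroblasts plus reporter T. cruzi. Amount: NIH/3T3 cells, 5,000 per well. Buffer or medium: DMEM, 2% fetal bovine serum. Doses: compound pinned at 50 nL/well, DMSO. Schedule: ≥90 h infection period, 3 h prior cell attachment. Signal: luminescent β-galactosidase signal after 60 min lysis. Read-out: parasite load inhibition, %.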
# Starred values were filed as active, the others as inactive; ? = inconclusive; . = no result shown. The sample as a whole holds a higher share of hits than the screen did.
SMILES,HSF1 inh,Lmaj promast,Hsp70 act,HSF-1 act,T cruzi inh
CSc1ccc(-c2nnn(Cc3ccccn3)n2)cc1,45,-4,0,77*,-3
CCN1C(=O)/C(=C\c2nc3ccccc3c(=O)n2CC)c2ccccc21,5,96*,0,-13,3
COc1cc2c(cc1NC(=O)COC(=O)[C@@H](NS(=O)(=O)c1ccccc1)C(C)C)oc1ccccc12,32,99*,0,90*,30
Cc1ccccc1OCC(=O)N(CC(C)C)c1c(N)n(CC(C)C)c(=O)[nH]c1=O,1,.,.,-7,-11
O=C(CN1CCN(c2cccc(C(F)(F)F)c2)CC1)Nc1cccc(C(F)(F)F)c1,-5,-2,0,-9,-3
CC1CN(S(=O)(=O)c2cccc(C(=O)N(CCc3ccccc3)Cc3ccccc3)c2)CC(C)O1 (configuration not stated),11,.,.,8,35
O=C(c1ccc(Cl)cc1)C1CCN(C(=O)NC2CCCCC2)CC1,4,52*,0,-1,-1
O=C(O)c1ccccc1Nc1ccccc1C(=O)O,-9,-9,0,-21,-10
Cc1ccc([N+](=O)[O-])c(OCCN2CCCCCC2)c1,-3,97*,0,20,-1
Cc1ccc(C2CCN(C(=S)NC3CCCCC3)C2)cc1 (configuration not stated),-2,2,0,-14,-12
CCSc1nnc(-c2ccc(Cl)cc2)c2ccccc12,-3,3,-1,-20,11
O=C(CCc1nnc(Cc2ccc(-c3ccccc3)cc2)o1)N1CCCC1,40,1,0,70*,6
O=C1c2cccc3cccc(c23)C(=O)N1CCc1ccccc1,36,3,0,59*,-27
CCOC(=O)C1(CCOc2ccccc2)CCN(Cc2cccc3c2OCO3)CC1,-4,91*,0,1,65*
O=C1C(Cc2ccccc2)Nc2ncnc(N3CCN(c4ccccc4)CC3)c2N1Cc1ccccc1 (configuration not stated),-67*,.,.,-75,19
CCN1CCc2c(sc(NC(=S)NC(=O)c3ccc(Cl)cc3)c2C(N)=O)C1,-13,.,.,-1,17
Oc1c(C(c2ccc(Cl)cc2)N2CCCC2)cc(Cl)c2cccnc12 (configuration not stated),-36,96*,0,-35,70*
COCCn1c(SCc2nc3ccccc3s2)nc2ccccc21,41,22,0,77*,1
Brc1c(OCCOCCn2cncn2)ccc2ccccc12,18,65*,0,36,30
O=C(CNS(=O)(=O)c1ccc(Br)s1)Nc1ccc2c(c1)OCCO2,-11,-2,0,4,-1
Brc1cccc(OCCCCn2cncn2)c1,1,.,.,-1,4
Cc1[nH]c2ccccc2c1C(=O)C(=O)Nc1ccc2c(c1)OCO2,21,.,.,32,5
CS(=O)(=O)N1CCN(c2ccccc2NC(=O)c2ccc([N+](=O)[O-])o2)CC1,10,100*,0,13,49
CCOc1ccc(N2C(=O)/C(=C/c3cc(OC)c(OC)c(OC)c3)N(CC(=O)OC)C2=S)cc1,27,100*,0,29,8
O=C(C1CC(=O)N(C2CCCC2)C1)N1CCC(Cc2ccccc2)CC1 (configuration not stated),.,70*,0,.,-4
SMILES,HSF1 inh,Lmaj promast,Hsp70 act,HSF-1 act,T cruzi inh
Cc1cccc(N(CC(=O)NCc2ccccc2)C(=O)Cn2nnc(-c3ccc(C)o3)n2)c1,7,44,-1,-3,6
COC(=O)c1sc(NC(=O)c2ccc([N+](=O)[O-])o2)c(C#N)c1C,7,.,.,10,57*
Cn1c(=O)c2c(nc(NCc3cccnc3)n2Cc2cccc(C(F)(F)F)c2)n(C)c1=O,0,95*,-1,3,40
CN1C/C(=C/c2ccncc2)C(=O)/C(=C/c2ccncc2)C1,1,.,.,-14,-21
Cc1cc(C)nc(SCc2ccc(C(=O)N/N=C/c3ccco3)cc2)n1,-4,-3,0,-5,1
CCOC(=O)C1=C(C)NC(=S)NC1c1ccc(OCC(=O)N2CCCCCC2)cc1 (configuration not stated),12,.,.,32,7
COc1ccc(OC)c(S(=O)(=O)n2ccnc2C(C)C)c1,-4,.,.,-4,-15
COc1cccc2sc(Nc3nnc(-c4ccc(F)cc4)o3)nc12,4,96*,0,6,43
CC1CCCC(NC(=O)COC(=O)c2cccc(NS(=O)(=O)/C=C/c3ccccc3)c2)C1C (configuration not stated),-6,53*,0,2,-12
CCOc1cccc(N(C(=O)CNC(=O)c2ccco2)C(C(=O)NCC2CCCO2)c2ccccc2)c1 (configuration not stated),1,.,.,-6,-9
